Experimental data published in ChEMBL document CHEMBL3286105, “Design, synthesis and antifungal activity of novel triazole derivatives containing substituted 1,2,3-triazole-piperdine side chains” (2014).
≈ marks a conversion by molar mass, not a printed value.

What was measured:
Assay type in all cases: functional
[1] = test system: Candida albicans; experiment: Antifungal activity against Candida albicans assessed as growth inhibition after 24 hrs by serial dilution method
Summary of the method: (§1)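 Candida strains were ATCC or clinical isolates. Compounds were dissolved in DMSO and serially diluted in growth medium. Plates were incubated at 35 °C and read at 24 h. MIC was the lowest concentration giving turbidity at […]80% inhibition relative to the growth control.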

[2] = test system: Candida parapsilosis; experiment: Antifungal activity against Candida parapsilosis assessed as growth inhibition after 24 hrs by serial dilution method; settings: Lodderomyces parapsilosis; summary of the method: as §1
[3] = test system: Nannizzia gypsea; experiment: Antifungal activity against Microsporum gypseum assessed as growth inhibition by serial dilution method
Summary of the method: (§2)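 Compounds were dissolved in DMSO and diluted in growth medium. Incubation was at 28 °C. MIC was the lowest concentration with turbidity at the 80% inhibition threshold relative to the drug-free growth control.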

[4] = test system: Nakaseomyces glabratus; experiment: Antifungal activity against Candida glabrata assessed as growth inhibition after 24 hrs by serial dilution method; summary of the method: as §1
[5] = test system: Cryptococcus neoformans; experiment: Antifungal activity against Cryptococcus neoformans assessed as growth inhibition after 72 hrs by serial dilution method
Summary of the method: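 Compounds were taken up in DMSO and diluted in growth medium. Incubation was at 35 °C with MIC read at 72 h. MIC was the lowest concentration at which turbidity reached the 80% inhibition cutoff against the untreated growth control.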

[6] = test system: Trichophyton rubrum; experiment: Antifungal activity against Trichophyton rubrum assessed as growth inhibition by serial dilution method; summary of the method: as §2
[7] = test system: Aspergillus fumigatus; experiment: Antifungal activity against Aspergillus fumigatus assessed as growth inhibition after 7 days by serial dilution method; settings: 168 h

Row | Structure (SMILES) | MIC80 [1] [µg/mL] | MIC80 [2] [µg/mL] | MIC80 [3] [µg/mL] | MIC80 [4] [µg/mL] | MIC80 [5] [µg/mL] | MIC80 [6] [µg/mL] | MIC80 [7] [µg/mL]
1 | OCCc1cn(C2CCN(CC(O)(Cn3cncn3)c3ccc(F)cc3F)CC2)nn1 (configuration not stated) | 4 (≈ 9.23 µM) | > 64 | > 64 | 16 (≈ 36.9 µM) | > 64 | > 64 | > 64
2 | OC(CN1CCC(n2cc(-c3cccnc3)nn2)CC1)(Cn1cncn1)c1ccc(F)cc1F (configuration not stated) | 0.125 (≈ 0.268 µM) | 1 (≈ 2.14 µM) | 16 (≈ 34.3 µM) | 1 (≈ 2.14 µM) | 0.125 (≈ 0.268 µM) | 4 (≈ 8.57 µM) | 64 (≈ 137 µM)
3 | O=C(O)c1cn(C2CCN(CC(O)(Cn3cncn3)c3ccc(F)cc3F)CC2)nn1 (configuration not stated) | 4 (≈ 9.23 µM) | 64 (≈ 148 µM) | > 64 | 8 (≈ 18.5 µM) | 16 (≈ 36.9 µM) | > 64 | > 64
4 | OCc1cn(C2CCN(CC(O)(Cn3cncn3)c3ccc(F)cc3F)CC2)nn1 (configuration not stated) | 8 (≈ 19.1 µM) | > 64 | > 64 | 32 (≈ 76.3 µM) | 64 (≈ 153 µM) | > 64 | > 64
5 | OCCCCc1cn(C2CCN(CC(O)(Cn3cncn3)c3ccc(F)cc3F)CC2)nn1 (configuration not stated) | 4 (≈ 8.67 µM) | 32 (≈ 69.3 µM) | > 64 | 8 (≈ 17.3 µM) | 32 (≈ 69.3 µM) | 64 (≈ 139 µM) | > 64
6 | OCCCc1cn(C2CCN(CC(O)(Cn3cncn3)c3ccc(F)cc3F)CC2)nn1 (configuration not stated) | 8 (≈ 17.9 µM) | > 64 | > 64 | 16 (≈ 35.8 µM) | > 64 | > 64 | > 64
7 | CCc1cn(C2CCN(CC(O)(Cn3cncn3)c3ccc(F)cc3F)CC2)nn1 (configuration not stated) | 0.125 (≈ 0.299 µM) | 1 (≈ 2.4 µM) | 8 (≈ 19.2 µM) | 0.5 (≈ 1.2 µM) | 1 (≈ 2.4 µM) | 1 (≈ 2.4 µM) | 64 (≈ 153 µM)
8 | CC(=O)c1ccc(-c2cn(C3CCN(CC(O)(Cn4cncn4)c4ccc(F)cc4F)CC3)nn2)cc1 (configuration not stated) | 0.0625 (≈ 0.123 µM) | 0.5 (≈ 0.985 µM) | 2 (≈ 3.94 µM) | 0.5 (≈ 0.985 µM) | 0.125 (≈ 0.246 µM) | 1 (≈ 1.97 µM) | 64 (≈ 126 µM)
9 | OC(CN1CCC(n2cc(C3CCCC3)nn2)CC1)(Cn1cncn1)c1ccc(F)cc1F (configuration not stated) | 0.5 (≈ 1.09 µM) | 8 (≈ 17.5 µM) | 64 (≈ 140 µM) | 4 (≈ 8.74 µM) | 8 (≈ 17.5 µM) | 16 (≈ 35 µM) | > 64
10 | CCOC(=O)c1cn(C2CCN(CC(O)(Cn3cncn3)c3ccc(F)cc3F)CC2)nn1 (configuration not stated) | 8 (≈ 17.3 µM) | > 64 | > 64 | 32 (≈ 69.3 µM) | > 64 | > 64 | > 64
11 | OC(CN1CCC(n2cc(-c3ccc(OC(F)(F)F)cc3)nn2)CC1)(Cn1cncn1)c1ccc(F)cc1F (configuration not stated) | 0.0125 (≈ 0.0227 µM) | 2 (≈ 3.64 µM) | 4 (≈ 7.28 µM) | 0.5 (≈ 0.91 µM) | 0.125 (≈ 0.227 µM) | 0.5 (≈ 0.91 µM) | 8 (≈ 14.6 µM)
12 | OC(CN1CCC(n2cc(C3CC3)nn2)CC1)(Cn1cncn1)c1ccc(F)cc1F (configuration not stated) | 0.125 (≈ 0.291 µM) | 1 (≈ 2.33 µM) | 8 (≈ 18.6 µM) | 0.25 (≈ 0.582 µM) | 1 (≈ 2.33 µM) | 2 (≈ 4.66 µM) | 64 (≈ 149 µM)
13 | CCCc1cn(C2CCN(CC(O)(Cn3cncn3)c3ccc(F)cc3F)CC2)nn1 (configuration not stated) | 0.125 (≈ 0.29 µM) | 1 (≈ 2.32 µM) | 4 (≈ 9.27 µM) | 0.25 (≈ 0.579 µM) | 0.5 (≈ 1.16 µM) | 1 (≈ 2.32 µM) | 16 (≈ 37.1 µM)
14 | O=C(O)CCCc1cn(C2CCN(CC(O)(Cn3cncn3)c3ccc(F)cc3F)CC2)nn1 (configuration not stated) | 0.5 (≈ 1.05 µM) | 8 (≈ 16.8 µM) | 32 (≈ 67.3 µM) | 4 (≈ 8.41 µM) | 4 (≈ 8.41 µM) | 4 (≈ 8.41 µM) | > 64
15 | CCC(C)n1ncn(-c2ccc(N3CCN(c4ccc(OCC5COC(Cn6cncn6)(c6ccc(Cl)cc6Cl)O5)cc4)CC3)cc2)c1=O (configuration not stated) [ITRACONAZOLE] | 1 (≈ 1.42 µM) | 4 (≈ 5.67 µM) | 2 (≈ 2.83 µM) | 1 (≈ 1.42 µM) | 2 (≈ 2.83 µM) | 0.5 (≈ 0.709 µM) | 1 (≈ 1.42 µM)
16 | COC(=O)CCCc1cn(C2CCN(CC(O)(Cn3cncn3)c3ccc(F)cc3F)CC2)nn1 (configuration not stated) | 0.25 (≈ 0.511 µM) | 4 (≈ 8.17 µM) | 8 (≈ 16.3 µM) | 2 (≈ 4.09 µM) | 4 (≈ 8.17 µM) | 4 (≈ 8.17 µM) | 64 (≈ 131 µM)
17 | COCc1cn(C2CCN(CC(O)(Cn3cncn3)c3ccc(F)cc3F)CC2)nn1 (configuration not stated) | 0.125 (≈ 0.288 µM) | 0.5 (≈ 1.15 µM) | 2 (≈ 4.61 µM) | 0.25 (≈ 0.577 µM) | 0.25 (≈ 0.577 µM) | 0.5 (≈ 1.15 µM) | 16 (≈ 36.9 µM)
18 | OC(CN1CCC(n2cc(-c3ccc(Br)cc3)nn2)CC1)(Cn1cncn1)c1ccc(F)cc1F (configuration not stated) | 0.125 (≈ 0.23 µM) | 1 (≈ 1.84 µM) | 2 (≈ 3.67 µM) | 0.5 (≈ 0.918 µM) | 0.125 (≈ 0.23 µM) | 0.25 (≈ 0.459 µM) | > 64
19 | OC(Cn1cncn1)(Cn1cncn1)c1ccc(F)cc1F [FLUCONAZOLE] | 0.25 (≈ 0.816 µM) | 2 (≈ 6.53 µM) | 32 (≈ 104 µM) | 1 (≈ 3.27 µM) | 1 (≈ 3.27 µM) | 8 (≈ 26.1 µM) | > 64
20 | OC(CN1CCC(n2cc(-c3ccccc3)nn2)CC1)(Cn1cncn1)c1ccc(F)cc1F (configuration not stated) | 0.125 (≈ 0.269 µM) | 1 (≈ 2.15 µM) | 4 (≈ 8.59 µM) | 1 (≈ 2.15 µM) | 0.25 (≈ 0.537 µM) | 0.5 (≈ 1.07 µM) | > 64
21 | OC(c1ccccc1)c1cn(C2CCN(CC(O)(Cn3cncn3)c3ccc(F)cc3F)CC2)nn1 (configuration not stated) | 2 (≈ 4.04 µM) | 8 (≈ 16.1 µM) | > 64 | 8 (≈ 16.1 µM) | 32 (≈ 64.6 µM) | 32 (≈ 64.6 µM) | 16 (≈ 32.3 µM)
22 | CN(C)c1ccc(-c2cn(C3CCN(CC(O)(Cn4cncn4)c4ccc(F)cc4F)CC3)nn2)cc1 (configuration not stated) | 0.25 (≈ 0.492 µM) | 2 (≈ 3.93 µM) | 4 (≈ 7.87 µM) | 2 (≈ 3.93 µM) | 1 (≈ 1.97 µM) | 2 (≈ 3.93 µM) | 8 (≈ 15.7 µM)
23 | Cc1ccccc1-c1cn(C2CCN(CC(O)(Cn3cncn3)c3ccc(F)cc3F)CC2)nn1 (configuration not stated) | 0.125 (≈ 0.261 µM) | 0.5 (≈ 1.04 µM) | 64 (≈ 133 µM) | 0.5 (≈ 1.04 µM) | 0.25 (≈ 0.521 µM) | 0.5 (≈ 1.04 µM) | > 64
24 | OC(CN1CCC(n2cc(Cc3ccccc3)nn2)CC1)(Cn1cncn1)c1ccc(F)cc1F (configuration not stated) | 0.125 (≈ 0.261 µM) | 1 (≈ 2.09 µM) | 4 (≈ 8.34 µM) | 1 (≈ 2.09 µM) | 0.5 (≈ 1.04 µM) | 1 (≈ 2.09 µM) | 32 (≈ 66.7 µM)
25 | CC(O)c1cn(C2CCN(CC(O)(Cn3cncn3)c3ccc(F)cc3F)CC2)nn1 (configuration not stated) | 8 (≈ 18.5 µM) | > 64 | > 64 | 16 (≈ 36.9 µM) | 64 (≈ 148 µM) | > 64 | > 64
26 | COc1cccc(-c2cn(C3CCN(CC(O)(Cn4cncn4)c4ccc(F)cc4F)CC3)nn2)c1 (configuration not stated) | 0.125 (≈ 0.252 µM) | 4 (≈ 8.07 µM) | 32 (≈ 64.6 µM) | 2 (≈ 4.04 µM) | 0.125 (≈ 0.252 µM) | 4 (≈ 8.07 µM) | > 64
